In ChEMBL document CHEMBL1151806, “Indolizidine, antiinfective and antiparasitic compounds from Prosopis glandulosa var. glandulosa” (J Nat Prod, 2009):
≈ marks a conversion by molar mass, not a printed value. Calls of active or inactive are those of the source. The rule behind the calls is not given here.

How the values were obtained:
[1] = test system: SK-OV-3; assay: Cytotoxicity against human SKOV3 cells after 48 hrs by neutral red assay; assay type: functional, cell-based; conditions: SK-OV-3, 48 h
In short: (§1)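 Cells seeded at 25,000/well, incubated 24 h, then exposed to samples for 48 h. Viable cells measured by Neutral Red uptake. IC50 from logarithmic plots of growth inhibition vs concentration. Doxorubicin positive control, DMSO vehicle control.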

[2] = test system: Aspergillus fumigatus; assay: Antimicrobial activity against Aspergillus fumigatus ATCC 90906 by alamar blue assay; assay type: functional, organism-based; conditions: for IC50: read-out: IC50
In short: (§2)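 Samples serially diluted in 20% DMSO/saline, tested in duplicate. Inocula set by OD630: C. albicans RPMI pH 4.5, 1·10^4 CFU/mL; C. neoformans Sabouraud dextrose, 1·10^5; MRSA cation-adjusted Mueller-Hinton pH 7.3, 5·10^5; M. intracellulare 7H9/OADC + 5% Alamar Blue pH 7.3, 2·10^6; A. fumigatus RPMI pH 7.3 + 5% Alamar Blue, 3·10^4.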

[3] = test system: Cryptococcus neoformans; assay: Antimicrobial activity against Cryptococcus neoformans ATCC 90113 by NCCLS method; assay type: functional, organism-based; in short: as §2
[4] = Selectivity index, IC50 for african green monkey (Cercopithecus aethiops) Vero cells to IC50 for chloroquine-sensitive Plasmodium falciparum D6; assay type: functional
In short: (§3)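 Selectivity index = IC50 against VERO cells divided by IC50 against P. falciparum (D6 or W2, respectively), each from the corresponding in-house assay.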

[5] = test system: Plasmodium falciparum; assay: Antimalarial activity after 72 hrs against chloroquine-resistant Plasmodium falciparum W2 by pLDH activity; assay type: functional, organism-based; conditions: W2, 72 h
In short: (§4)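 P. falciparum-infected red cells (2% parasitemia, 2% hematocrit) in RPMI-1640 with 10% human serum and 60 μg/mL amikacin, exposed to serial sample concentrations. Gassed with 90% N2/5% O2/5% CO2, incubated 37 °C for 72 h. Parasite LDH activity read colorimetrically with Malstat reagent.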

[6] = Selectivity index, IC50 for african green monkey (Cercopithecus aethiops) Vero cells to IC50 for […]; assay type: functional; in short: as §3
[7] = test system: Vero; assay: Cytotoxicity against african green monkey Vero cells after 48 hrs by neutral red assay; assay type: cell-based, Chlorocebus sabaeus; in short: as §1
[8] = test system: Staphylococcus aureus; assay: Antimicrobial activity against methicillin-resistant Staphylococcus aureus ATCC 43300 by NCCLS method; assay type: functional, organism-based; in short: as §2
[9] = test system: LLC-PK1; assay: Cytotoxicity against pig LLC-PK1 cells after 48 hrs by neutral red assay; assay type: cell-based, Sus scrofa; in short: as §1
[10] = test system: BT-549; assay: Cytotoxicity against human BT549 cells after 48 hrs by neutral red assay; assay type: functional, cell-based; conditions: BT-549, 48 h; in short: as §1
[11] = test system: Candida albicans; assay: Antimicrobial activity against Candida albicans ATCC 90028 by NCCLS method; assay type: functional, organism-based; in short: as §2
[12] = test system: Vero; assay: Cytotoxicity against african green monkey Vero cells; assay type: cell-based; conditions: Chlorocebus sabaeus; in short: as §1
[13] = test system: Leishmania donovani; assay: Antileishmanial activity against Leishmania donovani promastigotes after 48 hrs by alamar blue assay; assay type: functional, organism-based
[14] = test system: KB; assay: Cytotoxicity against human KB cells after 48 hrs by neutral red assay; assay type: functional, cell-based; in short: as §1
[15] = test system: SK-MEL; assay: Cytotoxicity against human SK-MEL cells after 48 hrs by neutral red assay; assay type: functional, cell-based; in short: as §1
[16] = test system: Mycobacterium intracellulare; assay: Antimicrobial activity against Mycobacterium intracellular ATCC 23068 by alamar blue assay; assay type: functional, organism-based
In short: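 Samples serially diluted in 20% DMSO/saline, tested in duplicate. Inocula set by OD630: C. albicans RPMI pH 4.5, 1·10^4 CFU/mL; C. neoformans Sabouraud dextrose, 1·10^5; MRSA cation-adjusted Mueller-Hinton pH 7.3, 5·10^5; M. intracellulare 7H9/OADC + 5% Alamar Blue pH 7.3, 2·10^6; A. fumigatus RPMI pH 7.3 + 5% Alamar Blue, 3·10^4. Read at 630 nm or 544ex/590em before and after incubation.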

[17] = test system: Plasmodium berghei; assay: Antimalarial activity as reduced parasitaemia at day 3 against Plasmodium berghei NK65 infected Swiss Webster mice (Mus musculus) at 1 mg/kg/day intraperitoneal dose for 3 days; assay type: functional; parameters: scale not given: the % may be the effect or the level left
In short: (§5)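 Peters 4-day suppressive test: male Swiss Webster mice (18–20 g) inoculated ip with 2·10^7 P. berghei NK-65 parasitized red cells. Compound in DMSO:PEG:water (1:3:6) given ip ~2 h post-infection, then once daily for 3 days (days 0–2). 5 mice/group; vehicle-treated control. Giemsa-stained tail blood smears read to day 28. % suppression = 100 − (treated/untreated parasitemia × 100). Cure = no parasitemia until day 28. Mice observed after each dose for signs of toxicity.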

[18] = test system: Plasmodium berghei; assay: Antimalarial activity as elimination of parasitaemia at day 28 against Plasmodium berghei NK65 infected Swiss Webster mice (Mus musculus) at 2 mg/kg/day intraperitoneal dose for 3 days; assay type: functional, organism-based; in short: as §5
[19] = Toxicity in RBC assessed as hemolysis; assay type: cell-based; conditions: Erythrocyte
[20] = test system: Aspergillus fumigatus; assay: Antimicrobial activity against Aspergillus fumigatus ATCC 90906 by alamar blue assay in presence of 5% human serum; assay type: functional, organism-based
[21] = test system: Plasmodium falciparum; assay: Antimalarial activity after 72 hrs against […] Plasmodium falciparum D6 by pLDH activity; assay type: functional, organism-based; conditions: D6, 72 h; in short: as §4
[22] = test system: Mycobacterium intracellulare; assay: Antimicrobial activity against Mycobacterium intracellular ATCC 23068 by alamar blue assay in presence of 5% human serum; assay type: functional, organism-based
[23] = test system: Plasmodium berghei; assay: Antimalarial activity as elimination of parasitaemia at day 28 against Plasmodium berghei NK65 infected Swiss Webster mice (Mus musculus) at 1 mg/kg/day intraperitoneal dose for 3 days; assay type: functional, organism-based; in short: as §5
[24] = test system: Plasmodium berghei; assay: Antimalarial activity as reduced parasitaemia at day 17 against Plasmodium berghei NK65 infected Swiss Webster mice (Mus musculus) at 1 mg/kg/day intraperitoneal dose for 3 days; assay type: functional, organism-based; in short: as §5
[25] = test system: Plasmodium berghei; assay: Antimalarial activity as reduced parasitaemia at day 3 against Plasmodium berghei NK65 infected Swiss Webster mice (Mus musculus) at 2 mg/kg/day intraperitoneal dose for 3 days; assay type: functional; parameters: scale not given: the % may be the effect or the level left; in short: as §5
[26] = test system: Mus musculus; assay: Toxicity in Swiss Webster mouse at 1 mg/kg, ip administered once daily for 3 days; assay type: organism-based; parameters: dose 1 mg/kg, route intraperitoneal; conditions: in vivo, 72 h; in short: as §5
[27] = test system: Staphylococcus aureus; assay: Antimicrobial activity against methicillin-resistant Staphylococcus aureus ATCC 43300 by NCCLS method in presence of 5% human serum; assay type: functional, organism-based
[28] = test system: Plasmodium berghei; assay: Antimalarial activity as reduced parasitaemia at day 10 against Plasmodium berghei NK65 infected Swiss Webster mice (Mus musculus) at 1 mg/kg/day intraperitoneal dose for 3 days; assay type: functional; parameters: scale not given: the % may be the effect or the level left; in short: as §5
[29] = test system: Cryptococcus neoformans; assay: Antimicrobial activity against Cryptococcus neoformans ATCC 90113 by NCCLS method in presence of 5% human serum; assay type: functional, organism-based
[30] = test system: Plasmodium berghei; assay: Antimalarial activity as reduced parasitaemia at day 17 against Plasmodium berghei NK65 infected Swiss Webster mice (Mus musculus) at 2 mg/kg/day intraperitoneal dose for 3 days; assay type: functional, organism-based; in short: as §5
[31] = test system: Candida albicans; assay: Antimicrobial activity against Candida albicans ATCC 90028 by NCCLS method in presence of 5% human serum; assay type: functional, organism-based
[32] = test system: Cryptococcus neoformans; assay: Antimicrobial activity against Cryptococcus neoformans ATCC 90113 infected in mouse assessed as […] elimination from brain tissue at 0.0625 mg/kg/day, ip for 5 days; assay type: functional; conditions: route intraperitoneal
[33] = test system: Plasmodium berghei; assay: Antimalarial activity as reduced parasitaemia against Plasmodium berghei NK65 infected Swiss Webster mice (Mus musculus); assay type: functional
[34] = Aspergillus fumigatus, ATCC 90906
[35] = Sus scrofa, LLC-PK1, 48 h, read-out: IC50
[36] = Candida albicans, ATCC 90028, read-out: IC50

In the case of C[C@@H]1N[C@H](CCCCCCCCCCc2cc(CCCCCCCCCC[C@H]3CC[C@@H](O)[C@@H](C)N3)c[n+]3c2CCC3)CC[C@H]1O [ISOPROSOPILOSIDINE], the IC50 [1] is reported as 4.5 µg/mL, the MFC [2, 34] is reported as 10 µg/mL and the MIC [2, 34] is reported as 10 µg/mL. The IC50 [2, 34] was 6.5 µg/mL, the IC50 [3] was 0.55 µg/mL and the MFC [3] was 1.25 µg/mL. For the same compound, the MIC [3] was 1.25 µg/mL, the “Ratio IC50” value [4] was >567 and the IC50 [5] was 0.12 µg/mL. The “Ratio IC50” value [6] was >198, the IC50 ([7]; vero) was “Not Active” and the IC50 [8] was 0.6 µg/mL. The MBC [8] was 20 µg/mL, the IC50 [9, 35] was 21.3 µg/mL and the IC50 [10] was 6.75 µg/mL. For the same compound, the IC50 [11] was “Not Active”, the MFC [11] was “inactive” and the MIC [11] was “inactive”. The IC50 [12] was > 23.8 µg/mL, the IC90 [13] was 2.5 µg/mL and the IC50 [14] was 7 µg/mL. The IC50 [15] was 3.3 µg/mL, the IC50 [16] was 1.5 µg/mL and the MBC [16] was “inactive”. It also gave an MIC [16] of 2.5 µg/mL.
In the case of C[C@@H]1N[C@H](CCCCCCCCCCc2cc(CCCCCCCCCC[C@@H]3CC[C@H](O)[C@@H](C)N3)c3[n+](c2)CCC3)CC[C@H]1O.[Cl-] [PROSOPILOSIDINE], the Activity [17] is reported as 48%, the MFC [2] is reported as “inactive” and the MIC [2, 34] is reported as 5 µg/mL. It also gave an IC50 [2, 34] of 3 µg/mL, an IC50 [3] of 0.4 µg/mL and an MIC [3] of 0.63 µg/mL. The Activity [18] was “inactive”, the IC50 [19] was 16 µg/mL and the Activity [20] was “Active”. For the same compound, the IC50 [5] was 0.095 µg/mL, the IC50 ([7]; vero) was “Not Active” and the IC50 [21] was 0.039 µg/mL. It also gave an IC50 [8] of 0.35 µg/mL, an MBC [8] of 5 µg/mL and an MIC [8] of 1.25 µg/mL. The Activity [22] was “Active”, the Activity [23] was “inactive” and the Activity [24] was “inactive”. The IC50 ([9]; llc-pk1) was “Not Active”, the IC50 [10] was 8.75 µg/mL and the MFC [11] was “inactive”. The MIC [11] was “inactive”, the IC50 [11, 36] was 15 µg/mL and the Activity [25] was 48%. For the same compound, the IC50 [12] was > 23.8 µg/mL, the Activity [26] was “Non-toxic” and the Activity [27] was “Active”. For the same compound, the Activity [28] was 40.5%, the Activity [29] was “Active” and the Activity [30] was “inactive”. The IC50 [13] was 0.7 µg/mL, the IC90 [13] was 1.9 µg/mL and the IC50 [14] was 7.5 µg/mL. The Activity [31] was “Active”, the Activity [32] was 76% and the IC50 [15] was 4.5 µg/mL. The ED50 [33] was 2 mg/kg, the IC50 [16] was 0.9 µg/mL and the MBC [16] was 20 µg/mL.
Compound C[C@@H]1N[C@H](CCCCCCCCCCC2=C[C@@H](CCCCCCCCCC[C@@H]3CC[C@@H](O)[C@H](C)N3)[C@@H]3CCCN3C2)CC[C@H]1O [PROSOPILOSINE] has an MFC [2, 34] of 0.63 µg/mL (≈ 1 µM), an MIC [2, 34] of 0.63 µg/mL (≈ 1 µM) and an IC50 [2, 34] of 0.45 µg/mL (≈ 0.714 µM). For the same compound, the IC50 [3] was 0.8 µg/mL (≈ 1.27 µM), the MFC [3] was 1.25 µg/mL (≈ 1.98 µM) and the “Ratio IC50” value [4] was 47. For the same compound, the IC50 [5] was 0.23 µg/mL (≈ 0.365 µM), the “Ratio IC50” value [6] was 24 and the IC50 ([7]; Chlorocebus sabaeus, Vero, 48 h, read-out: IC50) was 5.7 µg/mL (≈ 9.05 µM). It also gave an IC50 [21] of 0.12 µg/mL (≈ 0.19 µM), an IC50 [8] of 1.5 µg/mL (≈ 2.38 µM) and an IC50 [9, 35] of 1.9 µg/mL (≈ 3.02 µM). For the same compound, the IC50 [11, 36] was 15 µg/mL (≈ 23.8 µM), the IC50 [12] was 5.6 µg/mL (≈ 8.89 µM) and the IC50 [13] was 0.65 µg/mL (≈ 1.03 µM). The IC50 [14] was 6 µg/mL (≈ 9.52 µM), the IC50 [15] was < 1.1 µg/mL and the IC50 [16] was 2 µg/mL (≈ 3.17 µM). For the same compound, the MBC [16] was 20 µg/mL (≈ 31.7 µM).
